Test results: ChEMBL document CHEMBL1122272, “2-haloethylating agents for cancer chemotherapy. 2-haloethyl sulfonates” (1983)
Values joined by “and” are separate entries in the source; they are usually repeats but may differ in a detail not shown here. Equal entries are not always repeated.

Assays:
P388 [1] = test: T/C ratio against P388 leukemia in mice at a dose(mg/kg, schedule (q.d.).; format: functional, organism-based; settings: Mus musculus
How it was run: (§1)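 Mice inoculated ip with 10⁶ P388 leukemia cells on day 0. Dosed once on day 1, or q.d. days 1-9 or 1-5. Solutions or suspensions given within about 5 min of preparation, or within 15 min where marked. Value is median/mean survival time, treated vs control, as T/C %. Dose counted toxic if day-5 mortality >3 of 6, T/C <85%, or weight-change difference beyond -4 g.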

P388 [2] = test: (§2) T/C ratio against P388 leukemia in mice at a dose(mg/kg, schedule (q.d.)); format: functional, Mus musculus; how it was run: as §1
P388 [3] = test: Weight change in mice against P388 leukemia; format: functional, Mus musculus
How it was run: (§3)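 P388 leukemia mice given 10⁶ cells ip on day 0 and then treated on a single day-1 or q.d. 1-9 or 1-5 schedule. Solutions or suspensions given within about 5 or 15 min of preparation. Value is average weight change on day 5 of treated mice minus that of control mice, in g.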

P388 [4] = test: as §2; format: functional, Mus musculus; how it was run: as §1; remark: listed apart in the source
P388 [5] = test: T/C ratio against P388 leukemia in mice dose(mg/kg, schedule (q.d.)); format: functional, Mus musculus; how it was run: as §1
P388 [6] = test: as §2; format: functional, Mus musculus; how it was run: as §1; remark: listed apart in the source
P388 [7] = test: weight change difference (T-C) in mice against P388 leukemia at a dose(mg/kg, schedule); format: functional, Mus musculus; how it was run: as §3
P388 [8] = test: T/C ratio against P388 leukemia in mice at a dose(mg/kg, schedule); format: functional, Mus musculus; how it was run: as §1
P388 [9] = test: as §2; format: functional, Mus musculus; how it was run: as §1; remark: listed apart in the source

| SMILES | T/C (P388 [1]) | T/C (P388 [2]) | Weight change difference (P388 [3]) | further results |
| --- | --- | --- | --- | --- |
| CS(=O)(=O)OCCF | Toxic | 89% and 103% and 111% and 100% |  |  |
| CS(=O)(=O)OCCBr | Toxic | 116% and 114% |  |  |
| O=S(=O)(CCl)OCCF | Toxic | 117% and 102% | -2.1 g and -0.8 g |  |
| O=S(=O)(OCCCl)c1cc(Cl)c(Cl)cc1Cl |  | 90% and 114% and 105% |  |  |
| O=S(=O)(OCCF)c1cc(Cl)c(Cl)cc1Cl | Toxic | 113% and 98% |  |  |
| O=S(=O)(OCCCl)c1c(Cl)c(Cl)c(Cl)c(Cl)c1Cl | Toxic | 96% and 92% | -3.2 g and -4.3 g and -1.6 g | T/C (P388 [4]): 92% |
| O=[N+]([O-])c1ccc(CS(=O)(=O)OCCCl)cc1 | Toxic |  |  |  |
| Cc1cc(C)c(S(=O)(=O)OCCCl)c(C)c1 | Toxic | 95% and 106% |  |  |
| C=CS(=O)(=O)OCCCl | Toxic | 125% and 111% |  |  |
| COc1ccc(S(=O)(=O)OCCCl)cc1 |  | 100% | 0 g |  |
| CS(=O)(=O)OCCCl | Toxic | 134% and 133% | -1.6 g and -0.8 g | T/C (P388 [5]): 108%; T/C (P388 [6]): 102%; Weight change difference (P388 [7]): -1.2 g and -2.2 g and -0.9 g; T/C (P388 [8]): 110% |
| O=S(=O)(OCCCl)c1ccc(F)cc1 |  | 100% and 101% |  |  |
| O=S(=O)(CCl)OCCCl | Toxic | 214% and 201% and 175% and 131% and 120% |  |  |
| O=[N+]([O-])c1ccc(/C=C/S(=O)(=O)OCCCl)cc1 | Toxic | 100% and 104% |  |  |
| O=S(=O)(CCl)NCCCl |  | 106% |  |  |
| O=S(=O)(OCCCl)c1c(F)c(F)c(F)c(F)c1F | Toxic | 110% and 100% |  |  |
| Cc1c(C)c(C)c(S(=O)(=O)OCCCl)c(C)c1C |  | 95% | -0.2 g |  |
| CCS(=O)(=O)OCCCl |  | 116% and 104% |  |  |
| N#CCS(=O)(=O)OCCCl |  | 151% and 144% and 126% | -1.5 g and -2.1 g and -1.1 g |  |
| C=C(Br)S(=O)(=O)OCCCl | Toxic | 100% and 104% | -2.8 g and -1.4 g |  |
| O=S(=O)(CI)OCCCl | Toxic | 93% | -0.1 g | T/C (P388 [9]): 110% |
| O=S(=O)(/C=C/c1ccccc1)OCCCl |  | 107% | -0.1 g |  |
| O=S(=O)(CBr)OCCCl |  | 165% and 200% and 159% and 128% and 120% |  | Weight change difference (P388 [7]): -0.2 g |
| CCOS(=O)(=O)CCl |  | 107% and 100% and 60% |  |  |
| O=C(CCl)NCCCl | Toxic | 100% and 97% |  |  |
| CCS(=O)(=O)OCCF | Toxic | 106% and 111% | -0.7 g and -0.6 g |  |
